High-throughput results from PubChem BioAssay.
LANA-H2B inh – blocks KSHV LANA binding to histone H2A/H2B; AID 2629; Q9QR71; actives 0.6% (n = 320,000); cell-free LANA-H2A/H2B peptide, fluorescence polarization; inhibition, % (concentration not given with the values); in the data active = inhibition mostly above about 10%, no sharp cut-off; inactive = mostly below about 6.7%
T cell modulator – T cell immune modulation candidate; 2C CD8+ T cell-vesicle binding, flow cytometry; stronger effect = lower value; response (vesicle binding), % at 7 µM; actives 0.068% (n = 330,000);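 active = response, share of CD8 T cells binding vesicles, and their 90th percentile fluorescence all below set limits, cut at about 80% in these data, passing the limit was not always enough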;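 note: values below 100% mean blocked vesicle binding to the CD8+ T cells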
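Material: 2C TCR transgenic mouse naive CD8+ T cells, MACS-purified. Also added: QL9-charged Drosophila Ld/ICAM-1/B7-1 vesicles. Timing: binding 1.5 h at 37 °C. Measured by: high-throughput flow cytometry with anti-B7-1 and anti-CD8 staining. Read-out: percent CD8+ FL2 mean versus row control. Controls: Unloaded micro-vesicles (low), QL9 vesicles with 0.7% DMSO (high).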
HDAC3 inhib – human HDAC3 inhibition; inhibition, % at 8.3 µM; AID 2718; recombinant HDAC3, fluorogenic peptide/trypsin coupled, fluorescence; actives 0.15% (n = 320,000); in the data active = inhibition above about 26%, passing the limit was not always enough; inconclusive = no clear call, values can overlap the other calls
Arrestin-AP2 inh – blocks beta-arrestin peptide binding to AP2 adaptin; FITC-arrestin peptide / GST-AP2 beads, flow cytometry; AP2 beta2 appendage carries R879A mutation; inhibition, % at 10 µM; actives 0.31% (n = 340,000);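 active = inhibition above a set limit, near 3 SD of compounds lacking own fluorescence, cut at about 54% in these data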;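 note: plate controls were DMSO wells for no effect and 5 µM unlabelled arrestin peptide for full effect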
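Measured by: flow cytometry, FL1 (488/535 nm); Material: AP2 appendage R879A on GSH beads; Evaluation: percent response; Timing: pre-incubation 12 min, peptide binding 1 h, room temperature; Also added: 50 nM FITC-arrestin peptide; Medium: PBS with 0.05% Tween 20 and 0.1% BSA.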
DSG3 Ab inh – inhibitors of pemphigus antibody binding to human desmoglein-3; binding (percent of control), % at 10 µM; DSG3-coupled beads, scFv-anti-DSG3-GFP binding, flow cytometry; stronger effect = lower value; P32926; actives 0.48% (n = 310,000);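 active = binding more than 3 SD below its plate's average and above zero; inconclusive = below that plate limit but binding exactly zero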;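 note: hits lower antibody fragment binding to DSG3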
Target sequence (P32926 whole entry, looked up, the tested form may be a part): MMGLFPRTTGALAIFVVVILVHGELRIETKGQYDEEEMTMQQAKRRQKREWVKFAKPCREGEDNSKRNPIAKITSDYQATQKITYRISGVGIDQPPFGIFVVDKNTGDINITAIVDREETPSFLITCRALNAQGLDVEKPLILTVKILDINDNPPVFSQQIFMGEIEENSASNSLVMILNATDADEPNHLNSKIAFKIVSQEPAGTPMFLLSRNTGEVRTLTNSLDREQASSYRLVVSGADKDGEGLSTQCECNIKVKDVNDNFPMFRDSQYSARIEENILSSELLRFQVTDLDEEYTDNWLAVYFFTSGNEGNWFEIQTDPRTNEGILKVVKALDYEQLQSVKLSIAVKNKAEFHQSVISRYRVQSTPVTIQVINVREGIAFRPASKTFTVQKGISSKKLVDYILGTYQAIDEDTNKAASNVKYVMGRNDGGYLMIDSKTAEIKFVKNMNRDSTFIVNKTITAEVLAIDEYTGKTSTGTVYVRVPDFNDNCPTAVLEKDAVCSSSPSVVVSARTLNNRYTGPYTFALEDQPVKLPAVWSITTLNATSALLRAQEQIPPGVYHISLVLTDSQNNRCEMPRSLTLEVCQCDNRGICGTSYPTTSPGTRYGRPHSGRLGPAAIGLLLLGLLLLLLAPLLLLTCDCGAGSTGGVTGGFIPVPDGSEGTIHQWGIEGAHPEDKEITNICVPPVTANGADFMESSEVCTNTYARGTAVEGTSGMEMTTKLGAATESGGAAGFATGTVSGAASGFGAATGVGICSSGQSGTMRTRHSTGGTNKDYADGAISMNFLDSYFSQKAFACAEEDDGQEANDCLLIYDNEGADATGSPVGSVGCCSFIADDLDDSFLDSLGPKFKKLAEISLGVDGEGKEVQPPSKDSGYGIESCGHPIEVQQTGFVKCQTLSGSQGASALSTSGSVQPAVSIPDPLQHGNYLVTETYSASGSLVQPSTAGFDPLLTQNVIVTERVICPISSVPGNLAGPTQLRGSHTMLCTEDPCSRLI
Starred values were filed as active, the others as inactive; i = inactive; ? = inconclusive; . = no result shown; + = active, no number; ! = not confirmed by another sample. Most compounds without a hit are left out; they make up all but 1.5% or so of the library.

SMILES | LANA-H2B inh | T cell modulator | HDAC3 inhib | Arrestin-AP2 inh | DSG3 Ab inh
Cc1ccc(C(=O)O)cc1NC(=S)NC(=O)c1ccc(COc2ccccc2)cc1 | -1.5 | 119.8 | 3.1 | -2.2 | 112.5
CCC(=O)OCCNc1cc(SCCC(=O)OC)c2nonc2c1[N+](=O)[O-] | -0.7 | 198.8 | 8.2 | 32.0 | 93.9
O=S(=O)(/N=C(/Nc1cccc2ccccc12)c1ccccc1)c1ccccc1 | 0.9 | 322.5 | 4.6 | 6.8 | 100.6
COC(=O)c1sc2nc3c(cc2c1N)C(=O)CC(C)(C)C3 | 1.6 | 509.0 | 6.3 | 9.5 | 83.2*
COc1ccccc1CNC(=O)COC(=O)CSc1ccc(C)c(C)c1 | . | . | . | -10.2 | 99.4
COc1cc(OC)cc(OC(=O)C2CCN(S(=O)(=O)c3ccc(OC)c(OC)c3)CC2)c1 | 2.5 | 271.1 | -1.6 | 4.6 | 97.7
Cc1oc2c(cc(NS(=O)(=O)c3ccc(C(C)C)cc3)c3ccccc32)c1C(=O)O | 26.2* | 330.8 | 4.3 | 16.7 | 91.1
CC(NCC(=O)Nc1ccccc1C(=O)NC1CC1)c1ccc(S(N)(=O)=O)cc1 (stereo not drawn) | + | 437.6 | -0.7 | 6.1 | 88.8
COC(=O)c1sc(NC(=S)NC(=O)c2cccc(Br)c2)nc1C | 1.9 | 216.3 | -5.6 | 6.0 | 107.9
COc1ccc(OC)c(NC(=O)CSc2nnc(CNC(=O)c3cc(OC)c(OC)c(OC)c3)o2)c1 | -5.1 | 194.7 | -1.4 | 30.4 | 102.7
COc1ccc(COC[B-](F)(F)F)cc1 | . | . | . | . | 104.4
O=C(O)c1cccc(-n2cccc2/C=C/[N+](=O)[O-])c1 | 2.8 | 318.1 | 2.1 | 30.2 | 24.3*
COc1ccc(C2C(C(=O)N3CCN(C)CC3)c3cc(OC)c(OC)cc3C(=O)N2C)cc1 (stereo not drawn) | + | 125.2 | 6.7 | -6.4 | .
CC(=O)NC12CC3CC(C1)CC(C(=O)Nc1nc4ccc(F)cc4s1)(C3)C2 | -10.2 | 321.2 | 7.4 | 3.1 | 114.2
CCN1CCN(C(=O)C2c3cc(OC)c(OC)cc3C(=O)N(C)C2c2ccc(SC)cc2)CC1 (stereo not drawn) | -7.5 | 218.1 | 28.2* | 2.6 | 103.1
CCCNC(=O)c1noc2c1CCc1ccccc1-2 | -1.5 | 0.0 | 8.3 | -13.0 | 94.0
O=C(N/N=C\c1cccc([N+](=O)[O-])c1O)C1COc2ccccc2O1 (stereo not drawn) | 2.9 | 386.5 | 8.7 | 35.9 | 30.7*
COc1ccc(N2CCN(CC(=O)Nc3ccccc3C(=O)NCc3ccccc3)CC2)cc1 | . | 199.1 | . | 7.8 | 110.8
CCN(CC(=O)Nc1ccc(Br)cc1)CC(=O)Nc1cc(C)on1 | . | . | . | 42.2 | 66.1*
CCC(C(=O)N1CCC(N2CCCCC2)CC1)n1nc(C)c2sc3ccccc3c2c1=O (stereo not drawn) | -8.2 | 305.4 | 1.5 | -1.9 | ?
COc1cc(/C=N/N(c2ccccc2)c2ccccc2)ccc1O | -0.3 | 178.2 | -8.9 | -5.4 | 123.2
COC(=O)c1scc(C)c1N/N=C(\C)c1ccc(F)cc1 | -2.8 | 860.6 | -3.6 | 8.3 | -27.8*
CC1CCC(NC(=O)CSc2nnnn2C)CC1 (stereo not drawn) | 3.3 | 138.1 | -3.0 | -4.0 | 116.0
CSc1nc2ccc(Cl)cc2[nH]1 | 0.9 | 333.9 | -1.2 | 3.7 | 100.1
O=S(=O)(NCCCCCNS(=O)(=O)c1ccccc1)c1ccccc1 | 15.7*! | 281.7 | 3.5 | 30.5 | 105.6
SMILES | LANA-H2B inh | T cell modulator | HDAC3 inhib | Arrestin-AP2 inh | DSG3 Ab inh
COc1ccc(OCC(=O)NCCCNC(=O)COc2ccc(OC)cc2)cc1 | 11.0* | 289.5 | -0.6 | -2.6 | 97.3
O=S(=O)(NCCCc1ccccc1)c1ccccc1 | 1.4 | 202.8 | 3.1 | -4.4 | 104.9
C[C@H](CO)N1C[C@H](C)[C@@H](CN(C)S(=O)(=O)c2ccc(F)cc2)Oc2ccc(NC(=O)NC3CCCCC3)cc2C1=O | . | 373.6 | . | -2.9 | 107.5
O=C(Nc1ccc2c(c1)oc1ccccc12)c1ccncc1 | -1.0 | 384.2 | -5.0 | 0.4 | -8.2*
O=C(N/N=C/C=C\c1cccc([N+](=O)[O-])c1)c1ccccn1 | 61.1* | 196.0 | -5.7 | 5.2 | 99.2
Cc1occc1C(=O)N(Cc1nc(-c2ccccc2)no1)C(C)C | 15.9* | 207.5 | 7.0 | 16.4 | 121.8
CC(C)n1c(O)c(/C=C2\C=NN=C2c2ccccc2)sc1=S | 12.3* | 836.0 | -1.8 | -21.8 | 106.1
CC(C(=O)O)N1C(=O)/C(=C/C=C/c2ccco2)SC1=S (stereo not drawn) | 4.2 | 244.5 | 11.4 | 31.9 | 69.1*
COCCNC(=S)N1CCN(c2nc(-c3ccc(F)cc3)cs2)CC1 | 18.4* | 208.2 | 3.3 | -20.9 | 108.2
O=C1c2ccccc2C(=O)N1Nc1ccc([N+](=O)[O-])cc1[N+](=O)[O-] | 0.5 | 143.4 | -0.1 | 0.8 | 88.0
Cc1c(Cc2ccccc2)c(=O)oc2c(CN(C)C)c(O)c(Cl)cc12 | 5.7* | i | -114.0 | -3.2 | .
CC(C)[C@H](NC(=O)C1CCN(S(=O)(=O)c2ccc(F)cc2)CC1)C(=O)NCc1ccco1 | 4.3 | 258.5 | 7.3 | 1.2 | 102.0
N#Cc1nc(-c2ccc(OCc3ccccc3)cc2)oc1N1CCC(C(N)=O)CC1 | 2.2 | 398.4 | -0.6 | 10.2 | 65.6*
COc1ccccc1NC(=O)CC(=O)Nc1ccccc1OC | 0.4 | 200.0 | -3.2 | 0.6 | 100.6
Nc1cc(-c2ccc(Br)cc2)nn1S(=O)(=O)c1ccccc1 | -0.3 | 494.7 | 7.4 | -4.9 | 62.2*
O=C(Cc1c(F)cccc1Cl)NNC(=O)c1ccncc1 | -0.6 | 363.7 | 4.7 | -6.8 | 101.4
CC(NC(=O)Cc1ccc(F)cc1)c1ccccc1 (stereo not drawn) | 0.2 | 64.4* | 5.3 | 2.2 | 101.2
COc1cc(OC)cc(C(C)=O)c1 | 20.5* | 602.6 | -3.8 | -2.8 | ?
Cc1ccc(Sc2ncccc2COC(=O)Nc2c(C)cccc2C)cc1 | 0.2 | 516.5 | 12.2 | 5.7 | 3.0*
Clc1cccc(Nc2nc(N3CCOCC3)nc(N3CCOCC3)n2)c1 | -0.9 | 224.7 | -0.5 | 3.5 | 46.9*
O=C1NN=C2CCCCCC12 (stereo not drawn) | . | . | . | . | 110.1
COc1ccc2[nH]c(C)c(CCNC(=S)Nc3cc(C)ccc3C)c2c1 | -1.7 | 553.6 | 5.2 | -4.4 | -16.5*
O=C(CCNS(=O)(=O)c1ccccc1C(F)(F)F)NCCCSc1ccccc1 | 0.4 | 238.5 | 8.3 | 36.0 | 99.6
Cc1cc(-c2csc(NC(=O)c3ccc(=O)[nH]c3)n2)c(C)n1Cc1ccco1 | 6.3 | 148.5 | 2.1 | 25.5 | 82.0*
